This is an account of results in ChEMBL document CHEMBL1140127, “Enantiomeric propanolamines as selective N-methyl-D-aspartate 2B receptor antagonists” (J Med Chem, 2008).

What is called IC50 is the concentration that gives 50% inhibition. Broadly, the half-life is the time in which the quantity being followed falls by half. As a reminder, the inhibition is how much of the control response was suppressed.

Data set [1] deals with Voltage-gated inwardly rectifying potassium channel KCNH2 (Homo sapiens, UniProt Q12809). The data set can be described thus: Displacement of [3H]astemizole from human ERG expressed in HEK293 cells. Background: Displacement assays read how much labelled ligand stays bound in the presence of the test substance.
Voltage-gated inwardly rectifying potassium channel KCNH2, sequence (Q12809 whole entry): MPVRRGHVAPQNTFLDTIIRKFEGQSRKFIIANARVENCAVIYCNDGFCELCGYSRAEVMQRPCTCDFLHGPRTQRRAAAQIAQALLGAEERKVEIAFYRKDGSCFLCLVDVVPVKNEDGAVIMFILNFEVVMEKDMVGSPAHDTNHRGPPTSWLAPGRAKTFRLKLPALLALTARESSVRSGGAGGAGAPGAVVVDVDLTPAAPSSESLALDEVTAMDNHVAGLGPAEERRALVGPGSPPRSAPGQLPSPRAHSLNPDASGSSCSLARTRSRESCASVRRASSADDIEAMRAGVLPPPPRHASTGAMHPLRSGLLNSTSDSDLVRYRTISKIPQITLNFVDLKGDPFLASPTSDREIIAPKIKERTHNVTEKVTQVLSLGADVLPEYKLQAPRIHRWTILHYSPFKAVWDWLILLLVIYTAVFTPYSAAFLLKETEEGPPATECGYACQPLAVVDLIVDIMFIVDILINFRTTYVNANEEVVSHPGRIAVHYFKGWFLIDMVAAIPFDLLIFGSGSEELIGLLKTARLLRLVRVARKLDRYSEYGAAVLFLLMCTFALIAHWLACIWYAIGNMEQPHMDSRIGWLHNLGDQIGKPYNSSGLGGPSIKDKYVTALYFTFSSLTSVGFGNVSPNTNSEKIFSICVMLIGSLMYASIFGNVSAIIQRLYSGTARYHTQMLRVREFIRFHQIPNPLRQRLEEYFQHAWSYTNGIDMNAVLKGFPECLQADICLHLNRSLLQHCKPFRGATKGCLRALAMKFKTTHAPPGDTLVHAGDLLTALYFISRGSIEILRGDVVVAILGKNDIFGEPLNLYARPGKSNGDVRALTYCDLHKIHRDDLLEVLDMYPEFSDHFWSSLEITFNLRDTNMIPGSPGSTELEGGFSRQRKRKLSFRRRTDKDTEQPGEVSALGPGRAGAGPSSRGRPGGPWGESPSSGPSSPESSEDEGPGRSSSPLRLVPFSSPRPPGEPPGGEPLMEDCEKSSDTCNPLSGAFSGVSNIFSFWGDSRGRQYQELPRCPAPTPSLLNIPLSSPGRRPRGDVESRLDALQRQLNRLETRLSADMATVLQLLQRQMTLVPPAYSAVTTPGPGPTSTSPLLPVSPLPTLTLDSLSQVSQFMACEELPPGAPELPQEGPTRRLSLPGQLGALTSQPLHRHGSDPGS
The target of data set [2] is Glutamate NMDA receptor; Grin1/Grin2b (Rattus norvegicus, UniProt P35439+Q00960). In words: Inhibition of rat recombinant NR1/NR2B receptor expressed in Xenopus oocytes assessed as inhibition of glutamate and glycine-induced evoked current by two electrode voltage clamp method. The format is cell-based, Oocyte.
For data set [3], the target named is T1, Adrenergic receptor alpha-1 (Rattus norvegicus, UniProt P15823+P23944+P43140).
T1 sequence (P15823 whole entry): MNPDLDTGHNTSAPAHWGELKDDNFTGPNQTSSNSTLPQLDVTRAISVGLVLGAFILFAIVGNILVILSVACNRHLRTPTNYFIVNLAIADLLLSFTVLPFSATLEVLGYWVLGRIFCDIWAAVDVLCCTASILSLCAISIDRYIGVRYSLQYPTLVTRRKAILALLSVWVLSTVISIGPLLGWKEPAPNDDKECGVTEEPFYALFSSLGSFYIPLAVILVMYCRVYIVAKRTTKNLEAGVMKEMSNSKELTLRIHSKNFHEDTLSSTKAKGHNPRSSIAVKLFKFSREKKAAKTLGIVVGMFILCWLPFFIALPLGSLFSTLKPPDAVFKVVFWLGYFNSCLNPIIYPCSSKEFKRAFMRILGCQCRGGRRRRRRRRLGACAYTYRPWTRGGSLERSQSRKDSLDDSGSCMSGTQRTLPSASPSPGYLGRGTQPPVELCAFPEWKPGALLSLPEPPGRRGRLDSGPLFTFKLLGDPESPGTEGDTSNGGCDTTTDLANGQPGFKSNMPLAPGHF
T1 sequence (P23944 whole entry): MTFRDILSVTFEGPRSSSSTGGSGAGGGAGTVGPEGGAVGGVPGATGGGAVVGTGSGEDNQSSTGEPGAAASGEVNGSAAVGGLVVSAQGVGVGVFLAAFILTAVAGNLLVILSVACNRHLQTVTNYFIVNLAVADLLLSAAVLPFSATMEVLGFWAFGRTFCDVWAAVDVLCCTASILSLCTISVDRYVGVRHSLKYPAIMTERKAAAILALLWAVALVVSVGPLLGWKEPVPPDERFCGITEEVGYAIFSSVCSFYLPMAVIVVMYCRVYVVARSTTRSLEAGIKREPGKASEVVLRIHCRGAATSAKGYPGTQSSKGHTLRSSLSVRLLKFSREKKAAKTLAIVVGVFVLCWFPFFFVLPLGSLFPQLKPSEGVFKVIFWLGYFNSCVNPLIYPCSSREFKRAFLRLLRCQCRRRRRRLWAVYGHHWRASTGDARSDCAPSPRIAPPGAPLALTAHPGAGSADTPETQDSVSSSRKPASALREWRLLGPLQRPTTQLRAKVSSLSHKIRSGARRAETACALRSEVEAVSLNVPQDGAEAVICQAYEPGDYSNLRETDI
T1 sequence (P43140 whole entry): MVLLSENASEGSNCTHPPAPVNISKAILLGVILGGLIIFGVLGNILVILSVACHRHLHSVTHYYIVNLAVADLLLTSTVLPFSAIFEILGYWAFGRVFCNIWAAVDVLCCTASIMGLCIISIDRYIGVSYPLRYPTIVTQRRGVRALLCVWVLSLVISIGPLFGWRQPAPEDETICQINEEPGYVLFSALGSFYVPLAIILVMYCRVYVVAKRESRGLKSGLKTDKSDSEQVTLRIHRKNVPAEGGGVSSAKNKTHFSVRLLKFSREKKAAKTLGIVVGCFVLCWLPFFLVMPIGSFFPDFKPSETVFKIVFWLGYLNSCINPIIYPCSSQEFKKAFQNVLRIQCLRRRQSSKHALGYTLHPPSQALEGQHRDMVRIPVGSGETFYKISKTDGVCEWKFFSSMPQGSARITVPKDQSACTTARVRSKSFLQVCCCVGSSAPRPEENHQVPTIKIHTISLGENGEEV
In words: Displacement of [3H]prazosin from alpha1 adrenergic receptor in rat brain. The format is tissue-based. In a few lines:
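Rat brain membranes; displacement of [3H]-prazosin at 4–6 concentrations, each point in duplicate. IC50 from displacement curves fitted by nonlinear least-squares regression.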

Data set [4] in a line: Half life in rat plasma at 4 mg/kg, iv administered as single dose by LC-MS/MS analysis. The format is ADME, organism-based. Set-up: dose 4 mg/kg, route intravenous. In outline:
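Rats, n = 3, fasted overnight and given a single 4 mg/kg iv bolus via the tail vein in 2% dimethyl acetamide/98% 5% hydroxypropyl cyclodextrin. Blood collected into K-EDTA from the orbital plexus at 5, 30, 120 and 240 min. Plasma extracted with cold acetonitrile and analyzed by LC-MS/MS in MRM mode against a standard curve.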

Data set [5] deals with Rattus norvegicus. The data set can be described thus: Anticonvulsant activity in Sprague-Dawley rat assessed as inhibition of electroshock-induced tonic hind limb extension at 30 mg/kg, ip administered 30 mins before electroshock. The format is functional, organism-based. Set-up: dose 30 mg/kg. The settings on record: Hindlimb. In a few lines:
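Male Sprague–Dawley rats, 100–125 g, with 1% lidocaine dropped into each conjunctiva before maximal electroshock. Compound given ip in DMSO 30 min before the stimulus. Tested on three consecutive days: untreated on days 1 and 3, compound on day 2. Duration of tonic hind limb extension scored visually. Vehicle served as negative control and carbamazepine 60 mg/kg as positive control. ANOVA with Bonferroni post hoc test.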

Data set [6] addresses Glutamate NMDA receptor; Grin1/Grin2b (Rattus norvegicus) (UniProt P35439+Q00960). The data set can be described thus: Inhibition of rat wild type NR1/NR2B receptor expressed in Xenopus oocytes at 100 nM by two electrode voltage clamp method. The format is cell-based. The following applies: Oocyte. In general terms: Two-electrode voltage clamp is typically applied to oocytes expressing channels or transporters.

For data set [7], the system named is Glutamate receptor ionotropic, NMDA 1 (Rattus norvegicus), P35439 [H134A]. In words: Inhibition of rat NR1(H134A)/NR2B mutant receptor expressed in Xenopus oocytes at 100 nM by two electrode voltage clamp method. The settings on record: Oocyte. It is filed as cell-based.
Data set [8] deals with Glutamate receptor ionotropic, NMDA 2B (Rattus norvegicus), Q00960 [E201R]. The data set can be described thus: Inhibition of rat NR1/NR2B(E201R) mutant receptor expressed in Xenopus oocytes at 100 nM by two electrode voltage clamp method. It is filed as cell-based. The settings on record: Oocyte.
Data set [9] deals with Mus musculus. In words: Effect on motor coordination in mouse at 0.3 mg/kg, ip administered 20 mins prior to test after 5 days by rotarod test. The settings on record: in vivo. Set-up: dose 0.3 mg/kg, route intraperitoneal. The format is ADME, organism-based. In outline: (§1)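 Accelerating rotarod: starts at 5 rpm, then after 10 s ramps 5 to 35 rpm over 5 min; latency to fall recorded automatically. Four trials daily, 25 min apart, for 5 days. On day 5 mice randomised and dosed ip (25% DMSO/75% saline, 5 mL/kg) 20 min before the first trial. Tester blinded; ANOVA with Dunnett's post hoc.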
For orientation: The rotarod test checks motor coordination on a turning rod.

In data set [10] the test system is Rattus norvegicus. The data set can be described thus: Effect on locomotor activity in Sprague-Dawley rat at 0.3 mg/kg, ip. It is filed as functional. The following applies: route intraperitoneal. In a few lines:
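Rats habituated to the test room at least 30 min, then basal horizontal activity recorded 1 h in photobeam activity chambers. Animals then dosed ip and returned to the chamber for 2 h. Vehicle group run each day. Compared with vehicle by ANOVA with Dunnett's post hoc.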

Data set [11] concerns Mus musculus. In words: Effect on motor coordination in mouse at 0.6 mg/kg, ip administered 20 mins prior to test after 5 days by rotarod test. The settings on record: in vivo. It is filed as ADME, organism-based. The arrangement: dose 0.6 mg/kg, route intraperitoneal. In a few lines: as §1

Activity calls are given as the source filed them. The rule behind the calls is not given here.

As for `Cc1ccc(CCNC[C@H](O)COc2ccc(NS(C)(=O)=O)cc2)cc1C`, the values for the IC50 in data set [1], in [2] and in data set [3] were 2400 nM, 207 nM and 2200 nM, respectively.

On to `CS(=O)(=O)Nc1ccc(OC[C@@H](O)CN(CCO)CCc2ccc(Cl)c(Cl)c2)cc1`, for which the IC50 in data set [2] is 122 nM. The compound also showed a half-life in [4] of 36 min. Moreover, in the data set with Rattus norvegicus [5], the result was Active.

As to `CS(=O)(=O)Nc1ccc(OC[C@@H](O)CN(CCc2ccc(Cl)c(Cl)c2)Cc2ccccn2)cc1`, the IC50 in data set [2] worked out at 2760 nM. Further, in [4], the half-life was 36 min.

For the compound `CS(=O)(=O)Nc1ccc(OC[C@@H](O)CNCCc2ccc(Cl)cc2)cc1`, the IC50 turned out to be 101 nM in [2] and 9500 nM in data set [3].

For `CS(=O)(=O)Nc1ccc(OC[C@@H](O)CNCCc2ccc(Cl)c(F)c2)cc1`, the IC50 in data set [1] is 1910 nM; in [2], 68 nM; in data set [3] it was more than 10000 nM.

For the compound `CN(CCc1ccc(Cl)c(Cl)c1)C[C@H](O)COc1ccc(NS(C)(=O)=O)cc1`, the figures for the IC50 in data set [2] and in [3] were 130 nM and 1400 nM, respectively.

In the case of `CS(=O)(=O)Nc1ccc(OC[C@@H](O)CN(CCc2ccc(Cl)c(Cl)c2)Cc2ccccc2O)cc1`, the IC50 in [2] was 662 nM; in data set [3], more than 10000 nM.

Regarding `CN(CCc1ccc(Cl)c(Cl)c1)CC(O)COc1ccc(NS(C)(=O)=O)cc1` (racemic), the inhibition in data set [6] was found to be 67.1%; in [7], 8.9%; in data set [8], 4.2%. In addition, the outcome in the data set on Rattus norvegicus [5] was Active.

For `CS(=O)(=O)Nc1ccc(OC[C@@H](O)CN(CCc2ccc(Cl)c(Cl)c2)Cc2cccc(O)c2)cc1`, the IC50 in data set [2] was 238 nM; in data set [3] it was more than 10000 nM. Also, the half-life in [4] is 36 min.

In the case of `CS(=O)(=O)Nc1ccc(OC[C@@H](O)CNCCc2ccc(F)c(F)c2)cc1`, the IC50 in [1] was 1630 nM; in data set [2], 357 nM; in data set [3], more than 10000 nM.

For `C[C@]12N[C@H](Cc3ccccc31)c1ccccc12` [DIZOCILPINE], the Activity result is recorded as “Toxic” in the data set on Mus musculus [9], 38233 in the data set with Rattus norvegicus [10] and “Toxic” in the data set with Mus musculus [11].

On to `CCN(CCc1ccc(Cl)c(Cl)c1)C[C@H](O)COc1ccc(NS(C)(=O)=O)cc1`, for which the values for the IC50 in data set [2] and in [3] were 96 nM and 3500 nM, respectively. In data set [4], this compound showed a half-life of 36 min.

As to `CS(=O)(=O)Nc1ccc(OC[C@@H](O)CN(CCc2ccc(Cl)c(Cl)c2)Cc2ccccc2F)cc1`, the values for the IC50 in data set [2] and in data set [3] were 80 nM and more than 10000 nM, respectively.

For `CS(=O)(=O)Nc1ccc(OC[C@@H](O)CN(CCc2ccc(Cl)c(Cl)c2)Cc2ccc(F)c(F)c2F)cc1`, the 50% inhibitory concentration (IC50) is 51 nM in [2] and more than 10000 nM in data set [3].

For the compound `CCCCN(CCc1ccc(Cl)c(Cl)c1)C[C@H](O)COc1ccc(NS(C)(=O)=O)cc1`, the IC50 is 421 nM in data set [2] and 4900 nM in data set [3]. The same compound showed a half-life in data set [4] of 36 min.
